# Bioassay records deposited in PubChem by SRMLSC.
# PostGolgi ctrl: inhibits growth of the yeast control strain. efflux-deficient yeast background strain, growth absorbance A615, 16 h. inhibition, % at 10 µM. 98,000 tested, 5% active
# PostGolgi yeast: growth inhibition of a yeast mutant, post-Golgi transport screen; post-Golgi transport phenotypic cell assay; inhibition, % at 10 µM; 98,000 tested, 0.9% active; AID 739;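 further: yeast cells grown in 1536-well plates; yeast grown about 18 h at 30C before absorbance read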
# Ecoli tolC: growth inhibitors of E. coli BW25113 tolC mutant. AID 573. growth inhibition, % at 10 µM (by protocol). 65,000 tested, 2.2% active. OD615;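 active means growth inhibition at or above a cutoff equal to the mean over every tested compound plus 3 SD, cut at about 60% in these data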;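 further: growth measured after 20 h incubation at 37 °C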
#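 Doses: one dose of 10 µM final / Material: E. coli BW25113 ΔtolC::kan, tolC deletion mutant strain / Buffer or medium: LB with kanamycin 50 µg/mL / Evaluation: percent growth inhibition / Detection: optical density read at 615 nm / Incubation: 37 °C, 20 h exposure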
# HER2 expr 66K: Her2 kinase expression inhibition. HER2 level % of control, % at 10 µM. P04626. 65,000 tested, 0.69% active. SKBR-3 HER2 protein level, AlphaScreen, 18-24 h; hits give low values;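 active means HER2 level under 5% of the carrier-only control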;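 further: 100% = DMSO carrier and 0% = 500 nM PU-H71 HSP90 inhibitor; lower value means stronger loss of Her2 protein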
# Ecoli WT expand: E. coli BW25113 growth inhibition, expanded screen; OD600 absorbance; growth inhibition, % at 100 µM; 98,000 tested, 0.15% active;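 active means growth inhibition above about 50% at one test dose, limit read from the data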;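 further: growth measured after 20 h incubation at 37 °C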
# An asterisk follows results filed as active; . = no result given. Shown are actives, neighbours in structure and some others; about 6.6% of the full set was active somewhere. Unless noted, no stated cut-off is given here; in the data, active means inhibition above about 30%; inactive means the rest.
SMILES,PostGolgi ctrl,PostGolgi yeast,Ecoli tolC,HER2 expr 66K,Ecoli WT expand
CCc1cc(C(=O)O)c(NC(=O)C(c2ccccc2)c2ccccc2)s1,-2,-2,.,.,5
CN(CC(=O)Nc1ccc(Cl)cc1)CC(=O)Nc1cc(Cl)ccc1C#N,39*,1,18,94,6
O=C(CC(=O)c1cc(Cl)ccc1O)c1ccccc1,42*,90*,97*,35,18
COc1ccc(NC(=O)N2CCN(c3nc(-c4cccc(OC)c4)cs3)CC2)cc1,41*,-17,33,71,-18
O=C(NCc1cccnc1)c1nnc(Cc2ccc(F)cc2)o1,40*,8,-11,91,-3
Cc1nn(C(C)C(=O)NCc2ccccc2Cl)c(=O)c2c1sc1ccccc12 (configuration not stated),55*,-13,.,.,-5
Cc1ccc(NC(=O)/C(=C\c2cccnc2)NC(=O)c2ccco2)cc1,0,9,.,.,6
O=C(CN1CCOCCOCCN(CC(=O)Nc2ccccc2)CCOCC1)Nc1ccccc1,2,30*,-31,92,0
Fc1ccc(CSc2nc3ccccc3[nH]2)c2ccccc12,47*,2,.,.,-4
Cc1ccc(S(=O)(=O)N2CCCC2C(=O)Nc2nc3ccccc3s2)cc1 (configuration not stated),44*,-11,21,74,4
CC1=CCC2C(=O)N(c3ccc(C)c(Br)c3)C(=O)C2C1 (configuration not stated),4,-4,-10,97,2
Cc1cccc(Nc2ccccc2C(=O)OCC(=O)NCc2ccco2)c1C,17,2,.,.,-4
N#CCCN1CCN(C(=S)c2ccc(-c3cccc(Cl)c3)o2)CC1,17,-4,22,121,-27
c1cn2c(NC3CCCC3)c(-c3ccc(N4CCOCC4)cc3)nc2cn1,4,-1,-4,100,-1
CCCCN(CC)S(=O)(=O)c1ccc(C(=O)Nc2nnc(-c3cccs3)o2)cc1,16,-3,99*,64,-1
CC1(CC(=O)O)C(=O)N=C2C=CC=CN21 (configuration not stated),-10,5,-9,85,-4
CSc1oc(-c2ccco2)nc1S(=O)(=O)c1ccccc1,-1,7,8,99,-8
N#CCC(CNc1ncc(C(F)(F)F)cc1Cl)OC(=O)c1ccc(Cl)cc1Cl (configuration not stated),25,10,.,.,-8
Cc1[nH]nc(N=CC2=C(O)CC(c3ccco3)CC2=O)c1-c1ccccc1 (configuration not stated),45*,4,19,94,-3
CCOc1ccc(OCCSc2nnnn2C2CCCCC2)cc1,-1,-6,65*,96,-2
CC(C)c1ccc(C2C3CSCC=C3C(C#N)=C(N)C2(C#N)C#N)cc1 (configuration not stated),-2,74*,.,.,7
COc1ccc(Cl)cc1C(=O)N(Cc1nc(-c2cccc(C)c2)no1)C(C)C,37*,-12,56,68,-14
CCC1C(=O)Nc2nc(-c3ccccc3)c(-c3ccccc3)n2N=C1C (configuration not stated),42*,-2,.,.,3
O=C(CN(C(=O)CCC(=O)Nc1nccs1)c1ccc(F)cc1)NCc1ccco1,32*,0,-18,88,-2
COc1cccc(-n2c(SCC(N)=O)nnc2-c2ccncc2)c1,4,5,-17,88,6
SMILES,PostGolgi ctrl,PostGolgi yeast,Ecoli tolC,HER2 expr 66K,Ecoli WT expand
CCOC(=O)N1CCN(C(=O)C(CC)n2nc(C)c3sc4ccccc4c3c2=O)CC1 (configuration not stated),28,-2,16,69,3
O=C(O)CC(=O)Nc1cc(Cl)ccc1O,8,16,.,.,1
Cc1[nH]nc2c1/C(=N\O)CC(C)(C)C2,39*,-2,-6,98,8
c1ccc(Cn2nnnc2C(c2cccs2)N2CCc3ccccc3C2)cc1 (configuration not stated),19,-9,51,105,-11
CC1CC(OCC(O)CN2CCN(Cc3ccccc3)CC2)CC(C)(C)C1 (configuration not stated),32*,83*,.,.,15
N#Cc1nc(-c2ccc(OCc3ccccc3Cl)cc2)oc1NCCCn1ccnc1,24,-4,100*,87,11
O=C(CSc1nc(-c2ccccc2)cc(=O)[nH]1)Nc1ccccn1,8,3,-7,94,-3
COC(=O)Oc1nsnc1N1CCOCC1,0,1,-22,105,1
Cc1cc(NC(=O)CCCSc2nc(-c3ccco3)cc(C(F)(F)F)n2)no1,6,-9,-10,99,-10
COc1ccc(Nc2nc(N3CCCC3)nc(N3CCCC3)n2)c(OC)c1,24,-5,.,.,-9
CCCn1c(SCC(=O)Nc2ccccc2N2CCCCC2)nc2c1c(=O)n(C)c(=O)n2C,22,12,65*,43,-12
Cc1ccc(CNc2ccc3c(c2)OCO3)c(C)c1,39*,-2,22,51,0
CCc1c(C#N)c(SCc2c(C)noc2C)nc2c1C(=O)CC(C)(C)C2,.,.,63*,107,.
N/C(=N\OC(=O)C(c1ccccc1)c1ccccc1)c1cccnc1,39*,-3,.,.,0
COc1ccc(N2CCN(c3nc(NCCO)nc(N4CCOCC4)n3)CC2)cc1,31*,-4,3,96,5
Cc1ccc2cc(C#N)c(NCCNC(=O)C3CC3)nc2c1C,17,8,2,89,-5
COc1ccccc1-c1noc(CCC(=O)Nc2cc(C(F)(F)F)ccc2Cl)n1,11,-5,0,55,-5
COc1ccc(-c2nc(-c3cccs3)c(-c3cccs3)[nH]2)cc1OC,38*,17,.,.,-9
Oc1ccc(/C=N/Nc2cccc3cccnc23)c(O)c1,19,2,.,.,-8
O=C(c1ncc[nH]1)c1ccccc1C(=O)N1CCOCC1,33*,-1,-15,124,9
CN(Cc1ccccc1)Cc1nc2c(c(=O)n(C)c(=O)n2C)n1Cc1ccc(Cl)cc1,31*,1,51,99,1
c1ccc(-c2nc(N3CCCCCC3)c3ccccc3n2)nc1,11,3,100*,43,26
Cc1ccc(C)c(Cn2c(CN(C)Cc3ccccc3)nc3c2c(=O)n(C)c(=O)n3C)c1,45*,3,81*,55,-6
CCN(CC)C(=O)C1CCCN(c2ccc([N+](=O)[O-])cc2/C=N/NC(=O)c2cccc([N+](=O)[O-])c2)C1 (configuration not stated),12,-10,.,.,-11
CCCOC(=O)NC(CC)COC(=O)Nc1cc(C)ccc1C (configuration not stated),33*,2,-8,81,-1
Cc1cccc(NCN2C(=O)c3ccccc3C2=O)c1,0,6,.,.,5
CN(Cc1ccccc1)S(=O)(=O)c1ccc(NS(C)(=O)=O)cc1,12,9,29,60,1
